Experimental data from ChEMBL document CHEMBL1944612, “Structural modification of ginsenoside Rh(2) by fatty acid esterification and its detoxification property in antitumor” (Bioorg Med Chem Lett, 2012).

Experiments:
[1] = Growth inhibition of human QSG7701 cells at 50 uM after 48 hrs by MTT assay; conditions: read-out: GI
How it was run: (§1)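 QSG-7701 human hepatocytes seeded at 5×10^3 cells/mL in 96-well plates. Compounds were dissolved in DMSO and diluted in RPMI 1640 (final DMSO <0.1%), in triplicate, for 48 h. MTT (5 mg/mL stock) was added for 2 h, and formazan was dissolved in DMSO. OD was read at 570 nm (450 nm reference). IC50 is the concentration giving 50% absorbance reduction versus vehicle control.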

[2] = system: H22 (Mus musculus); experiment: Antitumor activity against mouse H22 cells xenografted in Kunming mouse assessed as reduction in tumor weight at 5 mg/kg, po qd for 10 days; conditions: 240 h
[3] = system: Mus musculus; experiment: Immunostimulatory activity in Kunming mouse xenografted with […] cells assessed as change in thymus mass at 5 mg/kg, po qd for 10 days (reference value: 1.83 +/- 0.85 mg/kg); type: functional
[4] = system: Mus musculus; experiment: Immunostimulatory activity in Kunming mouse xenografted with […] cells assessed as change in thymus mass at 10 mg/kg, po qd for 10 days (reference value: 1.83 +/- 0.85 mg/kg); type: functional
[5] = Growth inhibition of human QSG7701 cells after 48 hrs by MTT assay; conditions: QSG7701, 48 h; how it was run: as §1
[6] = system: Mus musculus; experiment: Immunostimulatory activity in Kunming mouse xenografted with […] cells assessed as change in spleen mass at 10 mg/kg, po qd for 10 days (reference value: 6.61 +/- 1.84 mg/kg); type: functional
[7] = system: Mus musculus; experiment: Toxicity in Kunming mouse xenografted with human H22 cells assessed as change in body weight at 20 mg/kg, po qd for 10 days (reference value: 23.4 +/- 2.8 g); type: organism-based; set-up: dose 20 mg/kg, route oral; conditions: in vivo, 240 h
[8] = system: Mus musculus; experiment: Immunostimulatory activity in Kunming mouse xenografted with […] cells assessed as change in spleen mass at 5 mg/kg, po qd for 10 days (reference value: 6.61 +/- 1.84 mg/kg); type: functional
[9] = system: H22; experiment: Antitumor activity against human H22 cells xenografted in Kunming mouse assessed as reduction in tumor volume at 20 mg/kg, po qd for 10 days; conditions: 240 h, read-out: INH
[10] = system: Mus musculus; experiment: Toxicity in Kunming mouse xenografted with […] cells assessed as change in body weight at 20 mg/kg, po qd for 10 days (reference value: 24.8 +/- 1.1 g); type: organism-based; set-up: dose 20 mg/kg, route oral; conditions: in vivo, 240 h

SMILES | inhibition at 48 h, 50 µM [1] [%] | inhibition in vivo at 5 mg/kg [2] [%] | Activity [3] [mg/g] | Activity [4] [mg/g] | IC50 [5] [µM] | Activity [6] [mg/g] | Activity [7] [g] | Activity [8] [mg/g] | inhibition in vivo at 20 mg/kg [9] [%] | Activity [10] [g]
CC(C)=CCC[C@](C)(O)[C@H]1CC[C@]2(C)[C@@H]1[C@H](O)C[C@@H]1[C@@]3(C)CC[C@H](O[C@@H]4O[C@H](CO)[C@@H](O)[C@H](O)[C@H]4O)C(C)(C)[C@@H]3CC[C@]12C [GINSENOSIDE RH2] | 83 | 53 | 2.25 | 2.09 | 37.3 | 5.35 | 23.2 | 5.48 |  | 
O=P1(N(CCCl)CCCl)NCCCO1 (configuration not stated) [CYCLOPHOSPHAMIDE ANHYDROUS] |  |  |  |  |  |  |  |  | 72 | 
CCCCCCCC(=O)OC[C@H]1O[C@@H](O[C@H]2CC[C@]3(C)[C@H]4C[C@@H](OC(=O)CCCCCCC)[C@@H]5[C@@H]([C@@](C)(O)CCC=C(C)C)CC[C@@]5(C)[C@]4(C)CC[C@H]3C2(C)C)[C@H](O)[C@@H](O)[C@@H]1O | 18 | 52 | 2.15 | 3.42 | 80.5 | 6.31 |  | 5.27 |  | 27.1
